Experimental data as given in article PMC5131535 (ACS chemical neuroscience, 2016).
Where “and” joins values, the source holds several entries; their conditions need not be identical. Equal values may be shown once. Entries after “also recorded” stand apart in the source; their conditions may differ. Read-outs that look alike come from different tables or passages of the source.

How the values were obtained:
Kir2.1 = molecular target: T1, Kir2.1 (Homo sapiens, UniProt P63252); experiment: Tl+ flux selectivity assay, Kir2.1; format: cell-based; details: for Kir Channel Selectivity (Fold) 2.1: Thallium flux, Kir7.1 over Kir2.1
T1 sequence (P63252 1-427): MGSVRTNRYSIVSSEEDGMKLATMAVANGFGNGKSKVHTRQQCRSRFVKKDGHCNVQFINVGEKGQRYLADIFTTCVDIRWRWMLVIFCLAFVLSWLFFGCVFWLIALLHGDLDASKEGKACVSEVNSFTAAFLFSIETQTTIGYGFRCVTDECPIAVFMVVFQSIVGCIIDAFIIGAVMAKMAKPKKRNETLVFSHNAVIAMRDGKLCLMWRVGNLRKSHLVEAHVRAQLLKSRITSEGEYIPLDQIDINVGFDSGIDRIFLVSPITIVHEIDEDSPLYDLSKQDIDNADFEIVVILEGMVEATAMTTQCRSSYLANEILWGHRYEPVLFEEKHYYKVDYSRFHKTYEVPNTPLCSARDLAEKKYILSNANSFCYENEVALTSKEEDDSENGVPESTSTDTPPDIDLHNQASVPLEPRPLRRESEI
Outline: (§1)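 Tetracycline-inducible stable T-REx-HEK-293 lines, induced overnight with 1 µg/ml tetracycline in DMEM/10% dialyzed FBS. Cells loaded 1 hr with 1.2 µM Thallos-AM in HBSS/20 mM HEPES pH 7.3 with 0.01% Pluronic F-127. Baseline fluorescence (ex 470, em 540 nm) read at 1 Hz before adding stimulus buffer with 1.8 mM Tl₂SO₄. Traces normalized to first point and vehicle-subtracted; slope taken 5–20 s post-Tl⁺; IC50 by nonlinear regression of CRCs.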

Dopamine D4.2 receptor = Dopamine D4.2 receptor (Homo sapiens, UniProt P21917, DEL265-296); experiment: Lead Profiling Screen; format: binding; details: significant interaction
hERG = hERG (Homo sapiens, UniProt Q12809); experiment: Lead Profiling Screen; format: binding; details: among 58 GPCRs, ion channels and transporters
Sequence of hERG (Q12809 whole entry): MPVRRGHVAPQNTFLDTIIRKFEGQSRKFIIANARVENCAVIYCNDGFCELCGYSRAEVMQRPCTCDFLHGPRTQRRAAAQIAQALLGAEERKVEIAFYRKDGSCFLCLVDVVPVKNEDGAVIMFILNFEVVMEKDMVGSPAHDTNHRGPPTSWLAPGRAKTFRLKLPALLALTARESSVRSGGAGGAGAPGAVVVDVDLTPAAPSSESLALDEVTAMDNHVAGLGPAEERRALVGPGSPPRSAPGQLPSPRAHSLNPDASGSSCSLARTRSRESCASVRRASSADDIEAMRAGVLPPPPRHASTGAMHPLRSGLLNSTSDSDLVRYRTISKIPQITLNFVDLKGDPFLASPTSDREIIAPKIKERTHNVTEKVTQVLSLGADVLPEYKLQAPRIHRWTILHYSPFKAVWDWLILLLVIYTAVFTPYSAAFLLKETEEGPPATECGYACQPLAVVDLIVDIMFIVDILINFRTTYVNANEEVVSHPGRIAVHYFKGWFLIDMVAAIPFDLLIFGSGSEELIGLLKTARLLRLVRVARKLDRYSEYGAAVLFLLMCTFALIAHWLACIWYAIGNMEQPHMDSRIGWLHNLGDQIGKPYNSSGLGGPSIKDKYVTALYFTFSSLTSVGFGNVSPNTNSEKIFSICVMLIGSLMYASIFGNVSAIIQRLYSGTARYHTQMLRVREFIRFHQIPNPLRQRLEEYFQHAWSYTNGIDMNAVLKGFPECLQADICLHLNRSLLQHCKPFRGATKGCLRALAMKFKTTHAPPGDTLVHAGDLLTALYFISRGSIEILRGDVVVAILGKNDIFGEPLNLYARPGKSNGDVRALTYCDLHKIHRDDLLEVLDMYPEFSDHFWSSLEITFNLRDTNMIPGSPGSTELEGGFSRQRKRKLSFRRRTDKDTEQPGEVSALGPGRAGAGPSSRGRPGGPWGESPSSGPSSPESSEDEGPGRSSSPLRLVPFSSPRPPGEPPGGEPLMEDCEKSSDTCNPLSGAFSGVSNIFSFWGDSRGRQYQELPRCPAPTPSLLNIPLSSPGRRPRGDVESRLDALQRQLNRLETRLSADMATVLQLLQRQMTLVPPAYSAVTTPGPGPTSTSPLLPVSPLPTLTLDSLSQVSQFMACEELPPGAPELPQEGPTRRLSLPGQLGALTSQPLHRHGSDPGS

[1] = CNS distribution study in mice; format: in vivo, mouse; details: average of four mice
Kir7.1 = molecular target: T2, Kir7.1 (Homo sapiens, UniProt O60928, M125R); experiment: Whole-cell patch clamp electrophysiology, Kir7.1; format: cell-based
T2 sequence (O60928 1-360 M125R): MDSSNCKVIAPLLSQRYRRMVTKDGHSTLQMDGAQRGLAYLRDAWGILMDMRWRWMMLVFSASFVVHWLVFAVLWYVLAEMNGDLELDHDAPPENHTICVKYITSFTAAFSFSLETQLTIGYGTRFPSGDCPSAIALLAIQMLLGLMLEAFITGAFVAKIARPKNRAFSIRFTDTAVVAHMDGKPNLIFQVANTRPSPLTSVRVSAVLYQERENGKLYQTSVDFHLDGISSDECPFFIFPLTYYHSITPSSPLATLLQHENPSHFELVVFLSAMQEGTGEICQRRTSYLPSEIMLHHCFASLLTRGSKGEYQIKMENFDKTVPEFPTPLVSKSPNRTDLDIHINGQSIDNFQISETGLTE
Outline: (§2)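 Human Kir7.1 (WT or mutant) was transiently co-transfected with EGFP into HEK-293T cells, which were replated next day on poly-L-lysine coverslips. Whole-cell clamp used bath 5 mM KCl, pH 7.4, and pipette 135 mM KCl, pH 7.3. Cells were held at −75 mV, stepped 500 ms to −120 mV, then ramped to 120 mV, every 5 s. Increasing test-compound doses were superfused, then BaCl₂ block; current read at −120 mV; variable-slope Hill fit, mean of n = 5.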

Norepinephrine receptor = Norepinephrine receptor (Homo sapiens, UniProt P23975); experiment: Lead Profiling Screen; format: binding; details: significant interaction
Sequence of Norepinephrine receptor (P23975 whole entry): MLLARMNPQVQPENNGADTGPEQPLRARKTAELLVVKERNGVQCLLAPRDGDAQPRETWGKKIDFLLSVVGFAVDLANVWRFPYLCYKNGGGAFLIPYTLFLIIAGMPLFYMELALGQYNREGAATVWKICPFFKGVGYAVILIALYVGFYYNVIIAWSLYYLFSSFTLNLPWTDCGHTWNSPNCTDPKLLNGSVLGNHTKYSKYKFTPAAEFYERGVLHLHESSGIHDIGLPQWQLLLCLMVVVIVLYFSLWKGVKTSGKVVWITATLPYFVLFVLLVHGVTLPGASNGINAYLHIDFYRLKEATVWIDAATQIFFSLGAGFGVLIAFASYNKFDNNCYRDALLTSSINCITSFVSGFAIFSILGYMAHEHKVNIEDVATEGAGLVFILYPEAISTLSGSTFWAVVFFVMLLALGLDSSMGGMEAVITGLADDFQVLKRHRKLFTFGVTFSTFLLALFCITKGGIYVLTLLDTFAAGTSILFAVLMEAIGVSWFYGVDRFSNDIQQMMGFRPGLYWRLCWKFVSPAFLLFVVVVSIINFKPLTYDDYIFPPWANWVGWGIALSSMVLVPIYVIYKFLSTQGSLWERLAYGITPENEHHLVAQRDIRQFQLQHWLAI

Kir6.2/SUR1 = Kir6.2/SUR1 (Homo sapiens, UniProt Q14654); experiment: Tl+ flux selectivity assay, Kir6.2/SUR1; format: cell-based; details: for Kir Channel Selectivity (Fold) 6.2: Thallium flux, Kir7.1 over Kir6.2/SUR1
Sequence of Kir6.2/SUR1 (Q14654 whole entry): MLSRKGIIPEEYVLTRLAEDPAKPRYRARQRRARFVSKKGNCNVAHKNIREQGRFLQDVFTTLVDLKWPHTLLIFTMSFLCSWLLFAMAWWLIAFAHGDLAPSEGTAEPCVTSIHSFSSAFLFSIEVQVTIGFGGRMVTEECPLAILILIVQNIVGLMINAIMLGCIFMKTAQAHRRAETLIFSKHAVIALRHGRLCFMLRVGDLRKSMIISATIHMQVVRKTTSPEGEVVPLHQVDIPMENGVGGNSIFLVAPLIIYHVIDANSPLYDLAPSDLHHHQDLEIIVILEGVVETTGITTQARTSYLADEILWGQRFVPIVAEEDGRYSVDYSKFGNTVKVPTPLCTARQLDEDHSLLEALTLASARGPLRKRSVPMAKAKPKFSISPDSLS
Sequence of Kir6.2/SUR1 (Q09428 whole entry partner): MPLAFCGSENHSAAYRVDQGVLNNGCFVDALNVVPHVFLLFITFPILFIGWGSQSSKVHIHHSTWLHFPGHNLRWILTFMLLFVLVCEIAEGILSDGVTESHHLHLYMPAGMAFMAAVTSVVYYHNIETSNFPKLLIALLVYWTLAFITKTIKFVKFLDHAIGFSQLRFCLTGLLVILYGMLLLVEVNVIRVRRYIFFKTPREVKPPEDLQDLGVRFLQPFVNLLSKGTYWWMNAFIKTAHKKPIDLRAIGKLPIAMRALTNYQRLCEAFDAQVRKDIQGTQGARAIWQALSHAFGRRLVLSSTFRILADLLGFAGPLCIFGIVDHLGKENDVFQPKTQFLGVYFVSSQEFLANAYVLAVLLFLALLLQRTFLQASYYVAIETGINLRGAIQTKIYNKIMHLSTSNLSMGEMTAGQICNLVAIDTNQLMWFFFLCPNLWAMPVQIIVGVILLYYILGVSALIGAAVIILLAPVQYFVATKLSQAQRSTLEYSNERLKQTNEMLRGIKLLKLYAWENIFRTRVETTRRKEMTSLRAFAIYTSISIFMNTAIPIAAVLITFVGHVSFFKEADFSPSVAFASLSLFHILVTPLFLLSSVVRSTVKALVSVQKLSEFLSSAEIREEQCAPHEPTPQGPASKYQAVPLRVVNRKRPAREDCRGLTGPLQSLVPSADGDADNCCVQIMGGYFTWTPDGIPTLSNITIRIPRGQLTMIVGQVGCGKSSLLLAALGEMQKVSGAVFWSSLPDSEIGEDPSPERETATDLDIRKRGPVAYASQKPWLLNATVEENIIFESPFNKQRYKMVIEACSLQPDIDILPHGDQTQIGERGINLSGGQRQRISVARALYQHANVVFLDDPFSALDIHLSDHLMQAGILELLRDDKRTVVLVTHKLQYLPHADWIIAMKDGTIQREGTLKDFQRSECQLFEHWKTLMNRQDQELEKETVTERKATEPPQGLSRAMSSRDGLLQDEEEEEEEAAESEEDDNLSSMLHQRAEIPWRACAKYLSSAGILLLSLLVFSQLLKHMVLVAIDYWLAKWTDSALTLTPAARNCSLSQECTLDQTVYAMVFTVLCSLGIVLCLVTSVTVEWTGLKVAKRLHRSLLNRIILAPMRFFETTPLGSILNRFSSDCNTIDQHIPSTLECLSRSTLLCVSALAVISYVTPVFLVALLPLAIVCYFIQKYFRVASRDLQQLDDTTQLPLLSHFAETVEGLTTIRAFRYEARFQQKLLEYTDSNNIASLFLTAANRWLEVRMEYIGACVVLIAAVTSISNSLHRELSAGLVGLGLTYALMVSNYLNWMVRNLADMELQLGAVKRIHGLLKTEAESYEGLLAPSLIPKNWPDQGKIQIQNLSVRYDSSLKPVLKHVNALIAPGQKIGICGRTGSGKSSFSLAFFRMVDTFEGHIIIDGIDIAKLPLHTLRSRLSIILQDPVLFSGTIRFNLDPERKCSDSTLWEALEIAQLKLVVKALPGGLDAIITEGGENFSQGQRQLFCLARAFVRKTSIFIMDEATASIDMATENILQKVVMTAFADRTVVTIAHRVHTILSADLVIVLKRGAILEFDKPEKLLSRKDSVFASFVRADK
Outline: as §1

Kir7.1-M125R [2] = molecular target: T3, Kir7.1-M125R (Homo sapiens, UniProt O60928, M125R); experiment: Tl+ flux assay in T-REx-HEK293 cells expressing Kir7.1-M125R; format: cell-based
T3 sequence (O60928 1-360 M125R): T2 sequence (O60928 1-360 M125R)
Outline: as §1

[3] = tested on: voltage-gated sodium channel; experiment: Lead Profiling Screen; format: binding; details: significant interaction
Kir7.1-WT = Kir7.1-WT (Homo sapiens, UniProt O60928); experiment: Whole-cell patch clamp, Kir7.1-WT; format: cell-based; details: read-out: Kir7.1-WT IC50, -120 mV
Sequence of Kir7.1-WT (O60928 whole entry): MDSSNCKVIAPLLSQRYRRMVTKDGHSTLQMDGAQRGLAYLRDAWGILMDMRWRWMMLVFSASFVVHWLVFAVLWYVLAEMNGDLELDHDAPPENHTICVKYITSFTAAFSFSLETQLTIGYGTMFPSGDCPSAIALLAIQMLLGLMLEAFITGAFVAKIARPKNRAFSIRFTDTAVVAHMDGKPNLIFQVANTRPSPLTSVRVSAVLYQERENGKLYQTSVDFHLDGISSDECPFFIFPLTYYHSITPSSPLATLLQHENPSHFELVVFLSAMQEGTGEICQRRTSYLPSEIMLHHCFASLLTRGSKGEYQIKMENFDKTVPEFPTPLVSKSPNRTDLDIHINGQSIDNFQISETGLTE
Outline: as §2

Kir1.1 = Kir1.1 (Rattus norvegicus, UniProt P35560); experiment: Tl+ flux selectivity assay, Kir1.1; format: cell-based
Sequence of Kir1.1 (P35560 whole entry): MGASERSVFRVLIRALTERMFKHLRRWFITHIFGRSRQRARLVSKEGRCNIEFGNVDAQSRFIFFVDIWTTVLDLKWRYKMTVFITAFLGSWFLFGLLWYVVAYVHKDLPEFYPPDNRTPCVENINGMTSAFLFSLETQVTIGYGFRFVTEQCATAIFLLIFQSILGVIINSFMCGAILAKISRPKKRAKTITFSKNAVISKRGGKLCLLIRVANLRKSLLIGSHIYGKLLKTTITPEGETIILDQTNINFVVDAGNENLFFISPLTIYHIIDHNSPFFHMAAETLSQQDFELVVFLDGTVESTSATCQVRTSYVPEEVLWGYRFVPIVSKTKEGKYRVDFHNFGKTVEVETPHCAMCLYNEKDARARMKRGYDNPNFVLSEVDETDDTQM
Outline: as §1

Kir7.1 E149Q/M125R = Kir7.1 E149Q/M125R (Homo sapiens, UniProt O60928, E149Q/M125R); experiment: Whole-cell patch clamp, Kir7.1 E149Q/M125R mutant; format: cell-based; details: -120 mV
Sequence of Kir7.1 E149Q/M125R (O60928 whole entry M125R/E149Q): as the sequence (O60928 whole entry) above, with M125R, E149Q counted along it
Outline: as §2

Kir7.1 pore mutants [4] = format: cell-based, human; details: 3 µM, -120 mV
Outline: (§3)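 Single pore-lining residues were mutated on a WT or M125R Kir7.1 background and expressed transiently with EGFP in HEK-293T cells. The whole-cell step-ramp protocol from a −75 mV holding potential was used, with test compound at 3 µM. Read-out was % inhibition of current at −120 mV, mean ± SEM, tested against the respective parent channel (P < 0.05).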

Kir7.1 pore mutants [5] = molecular target: Kir7.1 pore mutants (Homo sapiens, UniProt O60928, L146V); format: cell-based; details: 3 µM, -120 mV
Sequence of Kir7.1 pore mutants (Homo sapiens, UniProt O60928, L146V) (O60928 whole entry L146V): as the sequence (O60928 whole entry) above, with L146V counted along it
Outline: as §3

Kir7.1-M125R [6] = molecular target: T3, Kir7.1-M125R; experiment: Whole-cell voltage clamp, Kir7.1-M125R; format: cell-based
Outline: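 HEK-293T cells transiently co-transfected with WT or mutant human Kir7.1 plus EGFP marker, replated next day on poly-L-lysine coverslips. Bath: 135 NaCl, 5 KCl, pH 7.4; pipette: 135 KCl, 1 EGTA, pH 7.3 (mM). Hold −75 mV, step to −120 mV for 500 ms, ramp to 120 mV. Increasing test compound concentrations superfused, then Ba²⁺ block. Inhibition at −120 mV; Hill-equation IC50, n = 5.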

[7] = plasma
[8] = plasma; remark: listed apart in the source
Kir7.1-WT-A150S = Kir7.1-WT-A150S (Homo sapiens, UniProt O60928, A150S); experiment: Whole-cell patch clamp, Kir7.1-WT-A150S mutant; format: cell-based; details: -120 mV
Sequence of Kir7.1-WT-A150S (O60928 whole entry A150S): as the sequence (O60928 whole entry) above, with A150S counted along it
Outline: as §2

## CC(C)OC(=O)NC1CCN(Cc2cc(Cl)c3cccnc3c2O)CC1 [Compound 19, iso-Propyl (1-((5-chloro-8-hydroxyquinolin-7-yl)methyl)piperidin-4-yl)carbamate]
Kir2.1
  Kir Channel Selectivity (Fold) 2.1: at least 23 Fold
Kir2.1; listed as 19 (ML418)
  Kir Channel Selectivity (Fold) 2.1: >23 Fold
Dopamine D4.2 receptor
  Radioligand displacement, Dopamine D4.2 receptor: > 50%
hERG
  Ancillary pharmacology, hERG: clean ancillary pharmacology
[1]
  brain concentration: 323.9 ng/g
Kir7.1; Kir7.1 IC50 (Patch clamp), -120 mV
  IC50: 300 nM and 310 nM
Norepinephrine receptor
  Radioligand displacement, Norepinephrine receptor: > 50%
Kir6.2/SUR1; listed as 19 (ML418)
  Kir Channel Selectivity (Fold) 6.2: 1 Fold
Kir6.2/SUR1; listed as ML418
  Kir Channel Selectivity (Fold) 6.2: equally potent
Kir7.1-M125R [2]
  IC50: 1300 nM
[3]
  Radioligand displacement, voltage-gated sodium channel: > 50%

## Oc1c(CN2CCC(Cc3ccccc3)CC2)cc(Cl)c2cccnc12 [VU714]
Kir2.1
  Kir2.1 IC50 (Tl+ flux): insensitive
  Kir Channel Selectivity (Fold) 2.1: >5 Fold
Kir2.1; read-out: Kir2.1 IC50 (Tl+ flux)
  IC50: > 30000 nM
Kir7.1-WT
  IC50: 1400 nM and ~2000 nM
Kir1.1
  Kir1.1 (ROMK) IC50 (Tl+ flux): weakly inhibited
Kir1.1; read-out: Kir1.1 (ROMK) IC50 (Tl+ flux)
  IC50: 16000 nM
Kir7.1 E149Q/M125R; 3 µM
  Effect of mutation E149Q/M125R on sensitivity: partial, albeit significant (P<0.05), loss of sensitivity
Kir7.1 E149Q/M125R; read-out: Kir7.1-M125R-E149Q IC50, patch clamp
  IC50: 18100 nM and ~18000 nM
Kir7.1 pore mutants [4]
  Effect of double mutation E149Q and A150S on sensitivity: additive loss of VU714 sensitivity; also recorded: virtually eliminated block of the channel
  Effect of mutation E149D on block: no effect on block
Kir7.1 pore mutants [5]
  Effect of mutation L146V on Kir7.1 inhibition: no effect
Kir7.1-M125R [6]
  Shift in IC50, patch clamp electrophysiology compared with Tl+ flux: 3.7 fold
Kir7.1-M125R [6]; 10 µM
  Inhibition of outward and inward Kir7.1-M125R-mediated current: fully inhibited
Kir7.1-M125R [6]; compared with WT
  Effect of M125R mutation on sensitivity: does not alter VU714 sensitivity
Kir7.1-M125R [6]; read-out: Kir7.1-M125R IC50 (whole-cell voltage clamp), -120 mV
  IC50: 1500 nM and 1600 nM and ~2000 nM
[7]
  PPB (%Fu) Human: 0.5%
[8]
  PPB (%Fu) Mouse: 0.7%
Kir7.1; read-out: Kir7.1 IC50 (Patch clamp), -120 mV
  IC50: 1500 nM
Kir6.2/SUR1
  Kir Channel Selectivity (Fold) 6.2: 5 Fold
Kir6.2/SUR1; read-out: Kir6.2/SUR1 IC50 (Tl+ flux)
  IC50: 30000 nM
Kir7.1-M125R [2]; read-out: Kir7.1 IC50 (Thallium flux), hKir7.1 (M125R) Tl+ flux, average n = 3
  IC50: 5600 nM
Kir7.1-WT-A150S; 3 µM
  Effect of mutation A150S on inhibition: partial loss of inhibition
Kir7.1-WT-A150S; read-out: Kir7.1-WT-A150S IC50, patch clamp
  IC50: 6900 nM and ~7000 nM
